Compound activity: PubChem, several laboratories
Sampled rows, rich in hits. Any-hit rate of the full collection: about 1.6%.
PKA-R1A activ – PKA-R1A complex activation. PKA-R1A dissociation, Cy5-IP20 fluorescence polarization; scaled: DMSO 0%, 113 µM cGMP 100%. activation, % at 11.4 µM. hit rate 0.083% among 340,000;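 active means percent activation above the mean of all tested compounds plus 3 SD, cut at about 19% in these data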;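 further: higher means more PKAc released from R1A so a rise in polarization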
HNF4A DNA FP – change in binding of human HNF4 alpha to DNA | activity change, % at 10 µM | P41235 | hit rate 0.3% among 360,000 | HNF4a-FITC DNA binding, fluorescence polarization, 1 h; in the data active means activity change above about 30%, passing the limit was not always enough
CSN deneddyl inh – CSN deneddylation inhibition; inhibition, % at 12.5 µM; AID 651999; hit rate 0.38% among 360,000; Purified CSN, SCF-Nedd8-OG deneddylation, fluorescence polarization;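 active means pattern-corrected inhibition above about 35%, with an unprinted fluorescence ratio check between 0.5 and 1.5, limit read from the data, passing the limit was not always enough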;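 further: 0% = enzyme with substrate and 100% = substrate without enzyme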
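Detection – fluorescence polarization · System – HEK293T-derived human Csn5 enzyme · Controls – substrate-only high control, full reaction low control · Timing – 90 min, room temperature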
PKA-R2B act – PKA-R2B complex activation. P22694+P31323. PKA-R2B holoenzyme dissociation, Cy5-IP20 fluorescence polarization; R2B truncated from residue 108, S112A mutant; 0% DMSO only, 100% 113 µM cGMP. activation, % at 11.4 µM. hit rate 0.079% among 340,000. AID 504700;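 active means activation above a cutoff set at the mean over all compounds plus 3 SD, cut at about 18% in these data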;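 further: higher means more holoenzyme dissociation and a rise in polarization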
Target sequence (P31323 whole entry, looked up, other chains not shown, the tested form may be a part): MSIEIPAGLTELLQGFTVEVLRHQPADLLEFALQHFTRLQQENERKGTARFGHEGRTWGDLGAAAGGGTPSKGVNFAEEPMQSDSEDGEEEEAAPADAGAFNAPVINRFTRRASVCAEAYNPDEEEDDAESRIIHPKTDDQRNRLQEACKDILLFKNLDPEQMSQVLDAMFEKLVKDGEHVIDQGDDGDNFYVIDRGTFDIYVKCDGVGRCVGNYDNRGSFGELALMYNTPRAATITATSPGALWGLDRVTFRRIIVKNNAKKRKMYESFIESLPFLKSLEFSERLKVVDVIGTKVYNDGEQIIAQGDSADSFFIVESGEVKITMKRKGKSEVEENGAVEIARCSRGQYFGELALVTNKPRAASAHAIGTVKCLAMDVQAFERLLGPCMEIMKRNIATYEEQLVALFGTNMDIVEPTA
Rpn11 block – Rpn11 (human) deubiquitinase inhibition. human 26S proteasome, Ub4-pepOG fluorescence polarization; 20S core pre-blocked with epoxomicin. calls only at 20 µM. O00487. AID 588493. hit rate 0.59% among 360,000;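 active means inhibition at 20 µM, scaled to each plate's controls, above about 33%, limit read from the data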
TPT1 inh – inhibitors of Candida albicans tRNA 2'-phosphotransferase TPT1. recombinant caTPT1, FP RNA substrate dephosphorylation. inhibition, % at 5 µM. hit rate 0.81% among 300,000;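 active means inhibition above the mean of all tested compounds plus 3 SD, set per screening campaign, cut at about 24% in these data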;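 further: plate controls were DMSO alone for no effect and ferristatin control at 100 nM for full effect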
* = called active by the depositor; i = inactive; · = not tested or not shown; + = active, no number; ! = not confirmed by another sample.

SMILES	PKA-R1A activ	HNF4A DNA FP	CSN deneddyl inh	PKA-R2B act	Rpn11 block	TPT1 inh
COC(=O)[C@@]1(Cc2ccc(F)cc2)[C@H]2c3cc(C(=O)N(C)C)n(Cc4cc(C)n(C)n4)c3C[C@H]2CN1C(=O)c1ccccc1	·	-1	102*	·	·	·
Cc1cc(C(=O)NC2CCC(O)CC2)c(C)o1 (stereo unspecified)	3	-1	89*	-6	i	·
CCOCCCNC(=O)c1cccc(OC2CCN(S(C)(=O)=O)CC2)c1	-4	2	-4	6	i	3
COc1cccc(NC(=O)c2ccccc2)c1	1	0	-1	-16	i	2
N#CCCn1cc(/C=N/NC(N)=S)c(-c2ccc(Br)cc2)n1	-3	1	-2	-9	i	2
c1ccc(Oc2ccc(-n3cnnn3)cc2)cc1	-9	57*	1	4	i	-2
O=C(O)CN1C(=O)/C(=C/C=C/c2ccccc2)SC1=S	-2	2	10	-14	i	0
O=C(Nc1ccc2nc(-c3cccs3)c(-c3cccs3)nc2c1)NC1CC1	4	19	12	-2	+	10
CCOC(=O)c1c(NC(=O)COC(=O)CCOc2ccc(OCC)cc2)sc(C(=O)N(C)C)c1C	-5	-1	121*	-7	i	-1
O=[N+]([O-])c1cccc(S(=O)(=O)Nc2ccc3cn[nH]c3c2)c1	12	13	-1	-2	i	·
CSC1=N/C(=C\c2ccc(Br)o2)C(=O)S1	-1	-12	43*	0	i	6
Cc1cc2cc(C(c3nnnn3C(C)(C)C)N(Cc3ccco3)CC3CCCO3)c(=O)[nH]c2cc1C (stereo unspecified)	-4	43*	7	-10	i	2
O=C1/C(=C/c2ccco2)SC(=S)N1CC1CCCO1 (stereo unspecified)	·	-2	27	·	i	8
CC(CCC(=O)NN)C1CCC2C3CCC4CC(O)CCC4(C)C3CCC12C (stereo unspecified)	7	3	13	-5	i	·
CCOC(=O)N1CCN(C(=O)CCC(=O)c2ccc(OCC)cc2)CC1	-3	0	3	2	i	-1
Cc1c(Cc2ccccc2)sc(N)c1C(N)=O	·	·	·	·	·	11
O=C(O)C1Nc2c(C(=O)N3CCOCC3)cccc2C2C=CCC12 (stereo unspecified)	-2	-31	35*	-3	i	-14
Cc1cnc(CNC(=O)c2ccc(OC3CCN(C(=O)C4CC4)CC3)cc2)cn1	2	40*	-6	12	i	-6
CCOC(=O)C1=C(CC)OC(N)=C(C#N)C1c1ccc(NC(C)=O)cc1 (stereo unspecified)	-3	-1	-2	-2	i	-1
CCOc1cc(/C=N/NC(=O)C(N)=O)cc(Br)c1O	-6	1	8	-2	i	-4
O=C(c1ccc(-c2ccccc2)cc1)N1CCN(c2ccc3c(c2)C2CC3CCN2C(=O)OCc2ccccc2)CC1 (stereo unspecified)	·	-6	113*	·	i	·
N#C/C(=C/c1cc(Cl)c(O)c(Cl)c1)C(=O)N1CCCCC1	0	4	-4	3	i	-1
CCOC(=O)c1c(NC(=O)COC(=O)CCOc2ccc(C)cc2)sc(C(=O)N(C)C)c1C	-7	5	3	-5	i	6
COc1ccc(CSc2nnc(SCc3ccc([N+](=O)[O-])cc3)s2)cc1	19*	1	-1	13	i	-3
COC(=O)CCN(Cc1cc(OC)ccc1OC)S(=O)(=O)c1ccccc1Br	0	-2	-1	-4	i	·
SMILES	PKA-R1A activ	HNF4A DNA FP	CSN deneddyl inh	PKA-R2B act	Rpn11 block	TPT1 inh
COc1ccc(/C=N\NC(=O)c2ccc([N+](=O)[O-])c(C)c2)cc1COc1ccccc1C(N)=O	9	11	35*	6	i	-5
Cc1ccc(/C=C2/SC(=S)N(C3CCCCC3)C2=O)o1	-3	34*	29	-8	+	15
O=C(/C=C/Nc1ccc(S(=O)(=O)Nc2ncccn2)cc1)c1ccc(Cl)c(Cl)c1	2	5	12	-11	+	4
Cc1ccc(S(=O)(=O)N2CCOC2CNC(=O)C(=O)NCc2cccnc2)cc1 (stereo unspecified)	0	6	-5	-7	i	-3
O=C(O)COc1ccccc1/C=C1\SC(=S)N(/N=C/c2ccccc2O)C1=O	-7	5	13	-12	i	2
CC(NC(=O)CCC(=O)N1CCCCCC1)c1ccccc1 (stereo unspecified)	-1	0	-4	1	i	1
C[C@]12CCC(O)CC1=CCC1C2CC[C@]2(C)/C(=N\NC(N)=S)CCC12 (stereo partly specified)	13	1	1	0	i	0
COc1ccc(NC(=O)/C(=C\c2ccncc2)NC(=O)c2ccccc2)cc1	0	-3	50*	-9	i	-1
O=C(O)c1ccc(-n2c(-c3cc(-c4ccco4)[nH]n3)n[nH]c2=S)cc1	-10	-18	42*	3	i	5
O=C(O)c1cc(-c2ccc(/C=c3\sc4nc5ccc(Br)cc5n4c3=O)o2)ccc1Cl	·	·	·	·	·	71*
COc1cccc(C(=O)NC2CC3CCCC(C2)N3CC(=O)Nc2ccccc2)c1 (stereo unspecified)	-5	0	62*	-11	i	1
Cc1ccc([N+](=O)[O-])cc1N/C=C/C(=O)c1ccco1	5	-3	5	-1	i	1
O=C1/C(=C/c2cccs2)Sc2ccccc21	-8	1	5	4	i	24
COc1ccc(Cn2c(-c3ccc(C)cc3)nc3c(c(=O)c4ccccc4n3C)c2=O)cc1	-8	8	44*	7	i	2
CCCCNC(=O)C1(C)CCN1C(=O)c1ccncc1 (stereo unspecified)	·	-1	-8	·	i	·
COc1ccc(Nc2nc(-c3ccc(OC)cc3)cs2)cc1	-3	3	13	-1	i	3
CC(/C=C1\SC(=S)N(CCC(=O)Nc2ccccc2O)C1=O)=C\c1ccccc1	-6	47*	36*	-6	·	18
O=C(COc1ccc2c(-c3ccccc3)cc(=O)oc2c1)Nc1cccnc1	-5	11	49*	0	i	1
CCOc1cc(/C=C2\SC(=S)N(NS(=O)(=O)c3ccccc3)C2=O)ccc1O	-1	15	33	0	·	13
